Assay results taken from ChEMBL document CHEMBL3259681, “Structure-activity relationship refinement and further assessment of 4-phenylquinazoline-2-carboxamide translocator protein ligands as antiproliferative agents in human glioblastoma tumors” (J Med Chem, 2014).
Active and inactive are the calls of the source. The calls are words filed in the database; no cut-off is given here.

Experiments:
Homo sapiens [1] = species on record: Homo sapiens; assay: Induction of mitochondrial membrane depolarization in human U-343 MGa cells at 3 uM for 15 mins by cell fluo-analyzer relative to control; format: functional, cell-based
Method in brief: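 U343 cells were grown at 37 °C and 5% CO₂ in EMEM with 10% FBS, seeded at ~60 × 10³ cells/well and grown 24 h. They were then exposed to the uncoupler as a depolarized positive control. Floating and adherent cells were pooled and stained with MitoPotential dye (20 min, rt), then with 7-AAD (5 min). The Muse cytometer gave % live, depolarized and dead cells.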

Translocator protein = Translocator protein (Rattus norvegicus, UniProt P16257); assay: Displacement of [3H]PK11195 from TSPO in rat kidney mitochondrial membranes; format: cell membranes
Homo sapiens [2] = species on record: Homo sapiens; assay: Agonist activity at GPCR in human U-343 MGa cell membrane assessed as increase in basal [35S]GTPgamma binding at 100 uM; format: functional, cell membranes
[3] = molecular target: Protein kinase C beta type (Homo sapiens) (UniProt P05771); assay: Inhibition of human PKCbeta2 at 10 uM
[4] = molecular target: Vascular endothelial growth factor receptor 2 (Homo sapiens) (UniProt P35968); assay: Inhibition of human KDR kinase at 10 uM
[5] = molecular target: Receptor-type tyrosine-protein kinase FLT3 (Homo sapiens) (UniProt P36888); assay: Inhibition of human FLT-3 kinase at 10 uM
[6] = molecular target: Tyrosine-protein kinase ABL1 (Homo sapiens) (UniProt P00519); assay: Inhibition of human Abl kinase at 10 uM
[7] = molecular target: Mast/stem cell growth factor receptor Kit (Homo sapiens) (UniProt P10721); assay: Inhibition of human c-kit kinase at 1 uM
Homo sapiens [8] = species on record: Homo sapiens; assay: Agonist activity at GPCR in human U-343 MGa cell membrane assessed as increase in basal [35S]GTPgamma binding at 0.1 nM; format: functional, cell membranes
[9] = molecular target: Protein kinase C beta type (Homo sapiens) (UniProt P05771); assay: Inhibition of human PKCbeta1 at 1 uM
[10] = molecular target: Epidermal growth factor receptor (Homo sapiens) (UniProt P00533); assay: Inhibition of human EGFR kinase at 1 uM
Homo sapiens [11] = species on record: Homo sapiens; assay: Cytotoxicity against human U-343 MGa cells assessed as decrease in cell viability at 50 uM after 24 hrs by colorimetric viability MTS assay; format: functional, cell-based
Method in brief: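 U343 cells in MEM with 10% FBS were seeded ~4.5 × 10³/well and grown 24 h. They were then exposed 24 h to 50 μM compound in complete medium; DMSO or EtOH vehicle was ≤1%. Viable cells were read by MTS colorimetric conversion as percent of vehicle control. Measurements in duplicate; mean ± SEM of three determinations.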

[12] = molecular target: Vascular endothelial growth factor receptor 1 (Homo sapiens) (UniProt P17948); assay: Inhibition of human FLT-1 kinase at 1 uM
Homo sapiens [13] = species on record: Homo sapiens; assay: Induction of mitochondrial membrane depolarization in human U-343 MGa cells at 10 uM after 5 hrs by cell fluo-analyzer relative to control; format: functional, cell-based
Method in brief: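 U343 cells were seeded ~60 × 10³/well, grown 24 h, then treated 5 h with 10 μM compound; CCCP 3 μM for 15 min served as depolarized control. Floating and adherent cells were pooled and stained with MitoPotential dye for 20 min at rt, then 7-AAD for 5 min. Percent live, depolarized and dead cells was read on a Muse cytometer.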

[14] = molecular target: Epidermal growth factor receptor (Homo sapiens) (UniProt P00533); assay: Inhibition of human EGFR kinase at 10 uM
[15] = molecular target: Protein kinase C beta type (Homo sapiens) (UniProt P05771); assay: Inhibition of human PKCbeta2 at 1 uM
[16] = molecular target: Tyrosine-protein kinase ABL1 (Homo sapiens) (UniProt P00519); assay: Inhibition of human Abl kinase at 1 uM
[17] = molecular target: Receptor tyrosine-protein kinase erbB-2 (Homo sapiens) (UniProt P04626); assay: Inhibition of human HER2/ErbB2 kinase at 10 uM
[18] = molecular target: Vascular endothelial growth factor receptor 2 (Homo sapiens) (UniProt P35968); assay: Inhibition of human KDR kinase at 1 uM
[19] = molecular target: Platelet-derived growth factor receptor beta (Homo sapiens) (UniProt P09619); assay: Inhibition of human PDGFRbeta kinase at 10 uM
[20] = molecular target: Protein kinase C beta type (Homo sapiens) (UniProt P05771); assay: Inhibition of human PKCbeta1 at 10 uM
[21] = molecular target: Receptor tyrosine-protein kinase erbB-2 (Homo sapiens) (UniProt P04626); assay: Inhibition of human HER2/ErbB2 kinase at 1 uM
[22] = molecular target: Proto-oncogene tyrosine-protein kinase receptor Ret (Homo sapiens) (UniProt P07949); assay: Inhibition of human Ret kinase at 10 uM
[23] = molecular target: Platelet-derived growth factor receptor beta (Homo sapiens) (UniProt P09619); assay: Inhibition of human PDGFRbeta kinase at 1 uM
[24] = molecular target: Proto-oncogene tyrosine-protein kinase receptor Ret (Homo sapiens) (UniProt P07949); assay: Inhibition of human Ret kinase at 1 uM
[25] = molecular target: Mast/stem cell growth factor receptor Kit (Homo sapiens) (UniProt P10721); assay: Inhibition of human c-kit kinase at 10 uM
[26] = molecular target: Platelet-derived growth factor receptor alpha (Homo sapiens) (UniProt P16234); assay: Inhibition of human PDGFRalpha kinase at 10 uM
[27] = molecular target: Receptor-type tyrosine-protein kinase FLT3 (Homo sapiens) (UniProt P36888); assay: Inhibition of human FLT-3 kinase at 1 uM
[28] = molecular target: Serine/threonine-protein kinase mTOR (Homo sapiens) (UniProt P42345); assay: Inhibition of human mTOR kinase at 10 uM
[29] = molecular target: Serine/threonine-protein kinase mTOR (Homo sapiens) (UniProt P42345); assay: Inhibition of human mTOR kinase at 1 uM
[30] = molecular target: Vascular endothelial growth factor receptor 1 (Homo sapiens) (UniProt P17948); assay: Inhibition of human FLT-1 kinase at 10 uM
Homo sapiens [31] = species on record: Homo sapiens; assay: (§1) Cytotoxicity against human U-343 MGa cells assessed as inhibition of cell survival after 24 hrs by colorimetric viability MTS assay; format: functional, cell-based
Method in brief: (§2)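 U343 cells were seeded ~4.5 × 10³/well, grown 24 h, then treated 24 h with 10 nM–100 μM compound; vehicle (DMSO or EtOH) was ≤1%. Viability by MTS conversion relative to control (100%). IC50 was taken as the concentration giving half-maximal survival inhibition. Duplicates, ≥3 experiments, mean ± SEM.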

[32] = as §1; format: functional, cell-based; method in brief: as §2
[33] = molecular target: Platelet-derived growth factor receptor alpha (Homo sapiens) (UniProt P16234); assay: Inhibition of human PDGFRalpha kinase at 1 uM
Homo sapiens [34] = species on record: Homo sapiens; assay: Binding affinity to Central-type benzodiazepine receptor (unknown origin)
[35] = molecular target: Translocator protein (Rattus norvegicus) (UniProt P16257); assay: Displacement of [3H]PK11195 from TSPO in rat kidney mitochondrial membranes at 1 uM; format: cell membranes
Method in brief: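 Competition binding against 0.6 nM [³H]PK11195 in crude rat kidney mitochondrial membranes, 50 mM Tris–HCl pH 7.4. Six compound concentrations spanning 0.05 nM–20 μM, each in triplicate. IC50 from displacement curves, converted to Ki by Cheng–Prusoff. Percent inhibition taken at 1 μM. Values are mean ± SEM of three determinations.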

[36] = Cytotoxicity against human U-343 MGa cells assessed as inhibition of cell survival at 100 uM after 24 hrs by colorimetric viability MTS assay; format: functional; method in brief: as §2

Chain of Translocator protein (P16257 whole entry, looked up): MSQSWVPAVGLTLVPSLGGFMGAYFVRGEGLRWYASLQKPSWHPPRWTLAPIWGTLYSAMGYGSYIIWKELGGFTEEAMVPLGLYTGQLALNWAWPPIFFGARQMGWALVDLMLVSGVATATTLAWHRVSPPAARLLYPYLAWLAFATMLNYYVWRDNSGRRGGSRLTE
Chain of Protein kinase C beta type (Homo sapiens) (P05771 2-671 limits assumed): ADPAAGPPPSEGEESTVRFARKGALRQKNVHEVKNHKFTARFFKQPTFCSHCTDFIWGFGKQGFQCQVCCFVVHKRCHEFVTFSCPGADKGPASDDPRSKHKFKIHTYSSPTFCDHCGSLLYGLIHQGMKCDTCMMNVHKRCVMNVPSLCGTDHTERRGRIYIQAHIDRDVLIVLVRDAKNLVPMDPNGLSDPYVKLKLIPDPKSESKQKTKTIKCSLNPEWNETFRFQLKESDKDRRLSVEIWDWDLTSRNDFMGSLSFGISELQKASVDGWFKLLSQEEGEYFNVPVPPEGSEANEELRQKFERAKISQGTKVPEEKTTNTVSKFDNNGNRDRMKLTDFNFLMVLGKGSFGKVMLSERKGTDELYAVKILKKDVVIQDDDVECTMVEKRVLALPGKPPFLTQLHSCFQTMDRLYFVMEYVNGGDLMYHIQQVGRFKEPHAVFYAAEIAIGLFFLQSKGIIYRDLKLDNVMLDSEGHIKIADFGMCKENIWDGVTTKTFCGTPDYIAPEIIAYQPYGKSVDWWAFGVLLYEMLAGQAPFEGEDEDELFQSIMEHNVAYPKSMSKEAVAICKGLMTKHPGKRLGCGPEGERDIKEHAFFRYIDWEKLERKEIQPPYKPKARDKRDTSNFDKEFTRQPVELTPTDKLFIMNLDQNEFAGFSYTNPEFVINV
Chain of Platelet-derived growth factor receptor alpha (Homo sapiens) (P16234 whole entry): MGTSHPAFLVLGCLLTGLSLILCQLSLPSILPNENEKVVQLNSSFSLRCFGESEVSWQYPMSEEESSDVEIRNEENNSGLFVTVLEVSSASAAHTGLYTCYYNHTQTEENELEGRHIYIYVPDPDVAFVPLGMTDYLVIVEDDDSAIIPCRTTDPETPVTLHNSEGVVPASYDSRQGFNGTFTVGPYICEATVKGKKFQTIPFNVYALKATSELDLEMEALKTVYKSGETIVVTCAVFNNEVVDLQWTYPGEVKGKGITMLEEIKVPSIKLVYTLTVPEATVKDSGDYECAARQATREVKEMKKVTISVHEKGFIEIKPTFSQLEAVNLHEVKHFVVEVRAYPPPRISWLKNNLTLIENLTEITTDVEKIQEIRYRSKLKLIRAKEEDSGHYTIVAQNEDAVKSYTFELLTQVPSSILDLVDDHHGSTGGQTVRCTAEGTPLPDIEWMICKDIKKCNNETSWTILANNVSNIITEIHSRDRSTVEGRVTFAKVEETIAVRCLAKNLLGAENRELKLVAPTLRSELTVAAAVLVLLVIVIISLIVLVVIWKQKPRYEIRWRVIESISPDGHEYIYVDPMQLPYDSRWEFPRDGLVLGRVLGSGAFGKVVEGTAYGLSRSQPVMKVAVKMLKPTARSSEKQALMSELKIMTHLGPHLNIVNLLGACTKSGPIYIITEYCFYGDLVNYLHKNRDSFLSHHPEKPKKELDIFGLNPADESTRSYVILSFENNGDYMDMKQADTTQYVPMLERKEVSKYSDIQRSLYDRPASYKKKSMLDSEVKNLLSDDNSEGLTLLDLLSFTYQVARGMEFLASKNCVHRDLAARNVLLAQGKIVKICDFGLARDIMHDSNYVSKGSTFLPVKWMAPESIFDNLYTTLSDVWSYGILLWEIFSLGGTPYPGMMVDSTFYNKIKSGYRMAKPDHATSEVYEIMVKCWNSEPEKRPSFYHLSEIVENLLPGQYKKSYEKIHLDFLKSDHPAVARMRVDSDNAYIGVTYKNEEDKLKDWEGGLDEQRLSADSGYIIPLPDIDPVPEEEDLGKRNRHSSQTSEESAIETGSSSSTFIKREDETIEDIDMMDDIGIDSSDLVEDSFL
Chain of Platelet-derived growth factor receptor beta (Homo sapiens) (P09619 whole entry): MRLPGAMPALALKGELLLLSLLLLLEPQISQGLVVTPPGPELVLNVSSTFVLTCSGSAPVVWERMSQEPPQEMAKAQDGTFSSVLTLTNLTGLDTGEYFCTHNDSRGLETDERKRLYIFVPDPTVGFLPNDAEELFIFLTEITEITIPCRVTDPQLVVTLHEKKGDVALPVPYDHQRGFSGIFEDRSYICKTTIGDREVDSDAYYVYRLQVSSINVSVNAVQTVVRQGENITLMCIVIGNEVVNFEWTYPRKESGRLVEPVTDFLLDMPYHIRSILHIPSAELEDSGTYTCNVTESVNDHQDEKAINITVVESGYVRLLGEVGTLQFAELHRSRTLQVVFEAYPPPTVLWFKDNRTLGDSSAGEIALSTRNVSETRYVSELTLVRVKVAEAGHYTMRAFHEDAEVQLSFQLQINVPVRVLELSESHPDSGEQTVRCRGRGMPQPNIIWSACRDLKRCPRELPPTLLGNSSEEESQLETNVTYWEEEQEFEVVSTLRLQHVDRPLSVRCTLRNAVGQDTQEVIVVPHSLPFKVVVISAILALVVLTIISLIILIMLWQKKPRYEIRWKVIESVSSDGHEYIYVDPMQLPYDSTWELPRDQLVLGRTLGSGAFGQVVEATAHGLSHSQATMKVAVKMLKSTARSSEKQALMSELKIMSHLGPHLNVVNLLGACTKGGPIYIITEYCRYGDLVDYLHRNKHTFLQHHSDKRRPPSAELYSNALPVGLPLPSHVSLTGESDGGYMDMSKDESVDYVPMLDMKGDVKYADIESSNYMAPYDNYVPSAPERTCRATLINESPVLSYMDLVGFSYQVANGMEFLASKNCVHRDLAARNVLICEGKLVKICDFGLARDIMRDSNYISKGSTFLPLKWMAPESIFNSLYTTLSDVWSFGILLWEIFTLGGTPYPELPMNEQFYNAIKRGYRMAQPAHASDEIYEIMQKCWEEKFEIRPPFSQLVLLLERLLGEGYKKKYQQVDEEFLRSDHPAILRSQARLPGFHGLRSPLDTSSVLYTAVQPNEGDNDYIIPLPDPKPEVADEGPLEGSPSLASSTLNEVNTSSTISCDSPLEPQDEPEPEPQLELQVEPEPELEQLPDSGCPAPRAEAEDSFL
Chain of Receptor tyrosine-protein kinase erbB-2 (Homo sapiens) (P04626 whole entry): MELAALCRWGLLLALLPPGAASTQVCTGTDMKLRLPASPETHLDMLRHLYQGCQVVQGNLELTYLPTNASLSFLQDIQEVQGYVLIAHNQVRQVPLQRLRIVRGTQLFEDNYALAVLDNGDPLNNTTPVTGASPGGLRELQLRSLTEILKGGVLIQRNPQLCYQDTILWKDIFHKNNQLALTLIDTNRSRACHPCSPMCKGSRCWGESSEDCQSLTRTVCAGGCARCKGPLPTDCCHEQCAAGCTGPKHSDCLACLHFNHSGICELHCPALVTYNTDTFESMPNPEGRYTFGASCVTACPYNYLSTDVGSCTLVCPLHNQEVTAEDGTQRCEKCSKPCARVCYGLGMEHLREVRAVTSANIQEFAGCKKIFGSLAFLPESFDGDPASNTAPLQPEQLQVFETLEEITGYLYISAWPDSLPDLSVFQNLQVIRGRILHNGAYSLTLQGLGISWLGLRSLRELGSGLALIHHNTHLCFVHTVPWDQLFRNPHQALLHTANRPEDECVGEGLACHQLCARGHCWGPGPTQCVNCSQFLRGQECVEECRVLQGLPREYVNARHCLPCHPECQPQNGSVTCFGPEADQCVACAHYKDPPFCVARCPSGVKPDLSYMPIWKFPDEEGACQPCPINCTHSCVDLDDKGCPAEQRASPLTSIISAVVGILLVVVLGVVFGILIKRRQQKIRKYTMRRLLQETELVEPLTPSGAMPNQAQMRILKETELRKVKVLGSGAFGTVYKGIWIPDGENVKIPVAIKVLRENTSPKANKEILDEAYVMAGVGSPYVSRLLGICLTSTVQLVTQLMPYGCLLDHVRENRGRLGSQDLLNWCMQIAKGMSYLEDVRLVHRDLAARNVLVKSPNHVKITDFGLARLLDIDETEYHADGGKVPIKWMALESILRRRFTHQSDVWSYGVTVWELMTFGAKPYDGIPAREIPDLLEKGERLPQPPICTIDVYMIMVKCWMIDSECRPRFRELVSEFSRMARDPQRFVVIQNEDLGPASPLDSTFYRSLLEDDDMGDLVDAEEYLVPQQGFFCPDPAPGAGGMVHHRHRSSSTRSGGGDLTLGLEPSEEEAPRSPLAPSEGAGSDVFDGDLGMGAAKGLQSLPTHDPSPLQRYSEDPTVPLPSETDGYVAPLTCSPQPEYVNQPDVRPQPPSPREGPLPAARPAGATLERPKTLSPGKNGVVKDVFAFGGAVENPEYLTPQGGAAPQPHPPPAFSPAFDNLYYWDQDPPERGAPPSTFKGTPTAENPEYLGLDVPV
Chain of Translocator protein (Rattus norvegicus) (P16257 whole entry, looked up): as the sequence (P16257 whole entry, looked up) above

N#CC(C#N)=NNc1cccc(Cl)c1
Activity (Homo sapiens [1]): Active

CN(Cc1ccccc1)C(=O)c1nc(-c2ccccc2F)c2ccccc2n1
Ki (Translocator protein): 1.11 nM

CN(Cc1ccccc1)C(=O)c1nc(-c2ccccc2)c2ccccc2n1
Ki (Translocator protein): 3.99 nM

CCN(Cc1ccc(C)cc1)C(=O)c1nc(-c2ccccc2Cl)c2ccccc2n1
Activity (Homo sapiens [2]): inactive
inhibition [3]: inactive
inhibition [4]: inactive
inhibition [5]: inactive
inhibition [6]: inactive
inhibition [7]: inactive
Activity (Homo sapiens [8]): inactive
inhibition [9]: inactive
inhibition [10]: inactive
inhibition (Homo sapiens [11]): Active
inhibition [12]: inactive
Activity (Homo sapiens [13]): Active
inhibition [14]: inactive
inhibition [15]: inactive
inhibition [16]: inactive
inhibition [17]: inactive
inhibition [18]: inactive
inhibition [19]: inactive
inhibition [20]: inactive
inhibition [21]: inactive
inhibition [22]: inactive
inhibition [23]: inactive
inhibition [24]: inactive
inhibition [25]: inactive
Ki (Translocator protein): 0.489 nM
inhibition [26]: inactive
inhibition [27]: inactive
inhibition [28]: inactive
inhibition [29]: inactive
inhibition [30]: inactive
inhibition (Homo sapiens [31]): Dose-dependent effect
IC50 [32]: 15100 nM
inhibition [33]: inactive

CCCCN(CCCC)C(=O)c1nc(-c2ccccc2)c2ccccc2n1
Activity (Homo sapiens [34]): inactive

O=C(NCc1ccccc1)c1nc(-c2ccccc2Cl)c2ccccc2n1
inhibition [35]: 16%

CCN(Cc1ccccc1)C(=O)c1nc(-c2ccccc2Cl)c2ccccc2n1
Ki (Translocator protein): 0.235 nM

CCN(Cc1ccccc1)C(=O)c1nc(-c2ccccc2F)c2ccccc2n1
Ki (Translocator protein): 0.888 nM

CCN(Cc1ccc(C(=O)O)cc1)C(=O)c1nc(-c2ccccc2)c2ccccc2n1
Ki (Translocator protein): 719 nM

CCCCCCN(CCCCCC)C(=O)c1nc(-c2ccccc2Cl)c2ccccc2n1
Activity (Homo sapiens [34]): inactive

CCN(Cc1ccccc1)C(=O)c1nc(-c2ccc(C)cc2)c2ccccc2n1
Ki (Translocator protein): 1.49 nM

CCN(Cc1ccc(O)cc1)C(=O)c1nc(-c2ccccc2)c2ccccc2n1
Ki (Translocator protein): 8.76 nM

CCN(Cc1ccc(C)cc1)C(=O)c1nc(-c2ccccc2)c2ccccc2n1
Ki (Translocator protein): 2.57 nM

CCN(Cc1ccc([N+](=O)[O-])cc1)C(=O)c1nc(-c2ccccc2)c2ccccc2n1
Ki (Translocator protein): 4.2 nM

CCC(C)N(C)C(=O)c1nc(-c2ccccc2Cl)c2ccccc2n1 (stereo not given)
Activity (Homo sapiens [34]): inactive

CCCCCCN(CCCCCC)C(=O)c1nc(-c2ccccc2)c2ccccc2n1
Activity (Homo sapiens [34]): inactive
inhibition (Homo sapiens [11]): Active
Activity (Homo sapiens [13]): Active
inhibition (Homo sapiens [31]): Dose-dependent effect
IC50 [32]: 17700 nM

CCCCCCN(CCCCCC)C(=O)c1nc(-c2ccc(Cl)cc2)c2ccccc2n1
Activity (Homo sapiens [34]): inactive

CCN(Cc1ccccc1)C(=O)c1nc(-c2ccccc2)c2ccccc2n1
Ki (Translocator protein): 1.13 nM

CCC(C)N(C)C(=O)c1cc2ccccc2c(-c2ccccc2Cl)n1 (stereo not given) [PK-11195]
Activity (Homo sapiens [13]): Active
inhibition at 100 µM [36]: 40%

O=C(NCc1ccccc1)c1nc(-c2ccccc2)c2ccccc2n1
inhibition [35]: 41%

CCC(C)N(C)C(=O)c1nc(-c2ccccc2)c2cc(Cl)ccc2n1 (stereo not given)
Activity (Homo sapiens [34]): inactive

CCN(Cc1ccccc1)C(=O)c1nc(-c2ccccc2)c2cc(Cl)ccc2n1
Ki (Translocator protein): 24.3 nM

CCCCCN(CCCCC)C(=O)c1nc(-c2ccccc2)c2ccccc2n1
Activity (Homo sapiens [34]): inactive

CCN(Cc1ccc(C)cc1)C(=O)c1nc(-c2ccccc2F)c2ccccc2n1
Ki (Translocator protein): 0.6 nM

CCC(C)N(C)C(=O)c1nc(-c2ccccc2)c2ccccc2n1 (stereo not given)
Activity (Homo sapiens [34]): inactive

CCN(Cc1ccc(OC)cc1)C(=O)c1nc(-c2ccccc2)c2ccccc2n1
Ki (Translocator protein): 2.77 nM

CN(Cc1ccccc1)C(=O)c1cc2ccccc2c(-c2ccccc2Cl)n1
Ki (Translocator protein): 0.442 nM

CCC(C)N(C)C(=O)c1nc(-c2ccc(Cl)cc2)c2ccccc2n1 (stereo not given)
Activity (Homo sapiens [34]): inactive

CCN(Cc1ccccc1)C(=O)c1nc(-c2ccc(Cl)cc2)c2ccccc2n1
Ki (Translocator protein): 0.762 nM

CCN(Cc1ccccc1)C(=O)c1nc(-c2ccc(F)cc2)c2ccccc2n1
Ki (Translocator protein): 1.68 nM

CCOC(=O)c1ccc(CN(CC)C(=O)c2nc(-c3ccccc3)c3ccccc3n2)cc1
Ki (Translocator protein): 3.65 nM

CN(Cc1ccccc1)C(=O)c1nc(-c2ccc(Cl)cc2)c2ccccc2n1
Ki (Translocator protein): 6.12 nM

CCCCCCN(CCCCCC)C(=O)c1nc(-c2ccccc2)c2cc(Cl)ccc2n1
Activity (Homo sapiens [34]): inactive
